13 compounds from ChEMBL document CHEMBL1157201, “1,5-Disubstituted 1,2,3-triazoles as cis-restricted analogues of combretastatin A-4: Synthesis, molecular modeling and evaluation as cytotoxic agents and inhibitors of tubulin” (Bioorg Med Chem, 2008) can be followed below.

One assay has as its system K562. The assay can be described thus: Cytotoxicity against human K562 cells after 5 days by MTT assay. The assay is classed as functional, cell-based. The conditions noted are these: K562, 120 h. In a few lines: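 K562 chronic myelogenous leukemia cells grown in antibiotic-free RPMI with 2-mercaptoethanol (2 μM), L-glutamine (2 mM) and 10% FCS, seeded at ca 40,000 cells/mL. DMSO-dissolved drug added as a serial dilution series, with a drug-free control. Incubated 37 °C, 5% CO2. MTT (3 mg/mL in PBS) added for 3 h, formazan dissolved in DMSO, OD read at 540 and 690 nm. IC50 derived graphically as percentage of control growth.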

Another assay addresses Tubulin (Sus scrofa, UniProt P02554+P02550). As to the kind of experiment: Inhibition of pig brain tubulin polymerization. In a few lines: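 Porcine brain tubulin stored at -78 °C. Mixed with Mes buffer (0.1 M Mes, 1 mM EGTA, 0.5 mM MgCl2, pH 6.6) and GTP (stock 5 mM) plus drug in DMSO, in a plate prechilled 30 min at 4 °C. Absorbance at 350 nm followed 60 min at 25 °C against drug-only blanks and untreated controls. IC50 derived graphically as percentage of control assembly.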

The nature of assay [1]: Cytotoxicity against human SKOV cells assessed as [3H]thymidine incorporation after 72 hrs by microplate scintillation counter. The assay is classed as functional, cell-based. In a few lines:
(§1)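 RPMI 1640 with 2 mM L-glutamine, plus 5% FCS (WM35, WM239) or 10% FCS (SKOV, OVCAR, MDA-MB231, SK-BR 3); SK-BR 3 medium also had 12,5 µM insulin. 1 µCi [3H]thymidine label for the final 24 h. Controls got solvent-only medium. Values are medians of three experiments.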

Assay [2] in a line: Cytotoxicity against human WM239 cells assessed as [3H]thymidine incorporation after 72 hrs by microplate scintillation counter. It is filed as functional, cell-based. In a few lines:
as §1

Another assay concerns OVCAR. The assay can be described thus: Cytotoxicity against human OVCAR cells assessed as [3H]thymidine incorporation after 72 hrs by microplate scintillation counter. The assay is classed as functional, cell-based. In a few lines: as §1
A general note: Incorporation of labelled thymidine or its analogues reports DNA synthesis.

The next assay has as its system MDA-MB-231. The assay can be described thus: Cytotoxicity against human MDA-MB-231 cells assessed as [3H]thymidine incorporation after 72 hrs by microplate scintillation counter. It is filed as functional, cell-based. In a few lines:
as §1

Assay [3] in a line: Cytotoxicity against human WM35 cells assessed as [3H]thymidine incorporation after 72 hrs by microplate scintillation counter. It is filed as functional, cell-based. In a few lines:
as §1

The next assay deals with SK-BR-3. The assay can be described thus: Cytotoxicity against human SK-BR3 cells assessed as [3H]thymidine incorporation after 72 hrs by microplate scintillation counter. The assay is classed as functional, cell-based. In a few lines:
as §1

On to `COc1ccc(-n2nncc2-c2cc(OC)c(OC)c(OC)c2)cc1`, for which it took 4000 nM to reach half-maximal inhibition with K562 (IC50).

Take `COc1ccc(-c2cn(-c3cc(OC)c(OC)c(OC)c3)nn2)cc1[N+](=O)[O-]`: the IC50 (in general, the point on the concentration scale where inhibition reaches its midpoint) with K562 was > 10000 nM.

For the compound `COc1ccc(-n2nncc2-c2cc(OC)c(OC)c(OC)c2)cc1N`, the IC50 was 570 nM in the assay on K562 and > 20 µM on Tubulin.

With `COc1ccc(-n2nncc2-c2cc(OC)c(OC)c(OC)c2)cc1O`, the concentration for half-maximal inhibition (IC50) in the assay on K562 came to 410 nM; against Tubulin, 14 µM.

Consider `COc1ccc(-c2cnnn2-c2cc(OC)c(OC)c(OC)c2)cc1`, for which the 50% inhibitory concentration (IC50) with K562 stood at 27 nM; against Tubulin, 7 µM.

`COc1ccc(-n2nncc2-c2cc(OC)c(OC)c(OC)c2)cc1Br` showed an IC50 with K562 of 3600 nM.

Take `COc1ccc(-c2cnnn2-c2cc(OC)c(OC)c(OC)c2)cc1Br`: the figures for the IC50 in the assay with K562 and against Tubulin were 57 nM and > 20 µM, respectively.

As to `COc1ccc(-n2nncc2-c2cc(OC)c(OC)c(OC)c2)cc1[N+](=O)[O-]`, the concentration for half-maximal inhibition (IC50) in the assay with K562 is > 10000 nM.

For `COc1ccc(-c2cnnn2-c2cc(OC)c(OC)c(OC)c2)cc1N`, the 50% inhibitory concentration (IC50) in assay [1] was 4.9 nM; in the assay on K562 it was 11 nM; in assay [2], 5.1 nM; in the assay with OVCAR, 4.7 nM; against Tubulin, 4.8 µM; with MDA-MB-231 it was > 10 nM. Moreover, the values for the 50% inhibitory concentration (IC50) (in assay [3]; in the assay on SK-BR-3) were 3.9 nM and 4 nM, respectively.

Regarding `COc1ccc(/C=C\c2cc(OC)c(OC)c(OC)c2)cc1O` [COMBRETASTATIN A4], the half-inhibitory concentration (IC50) was determined as 3.3 nM in assay [1]; 10 nM in the assay with K562; 2.8 nM in assay [2]; 3.3 nM with OVCAR; 6 nM in the assay on MDA-MB-231; 2.5 nM in assay [3]. For the same compound, the IC50 in the assay on SK-BR-3 was 5.1 nM.

`COc1ccc(-c2cnnn2-c2cc(OC)c(OC)c(OC)c2)cc1O` registered an IC50 at Tubulin of 12.6 µM.

Turning to `COc1ccc(-c2cn(-c3cc(OC)c(OC)c(OC)c3)nn2)cc1N`, the IC50 in the assay with K562 was 1300 nM; against Tubulin it was > 20 µM.

Take `COc1ccc(-c2cnnn2-c2cc(OC)c(OC)c(OC)c2)cc1[N+](=O)[O-]`: the IC50 with K562 was 460 nM; at Tubulin, > 20 µM.
